According to ChEMBL document CHEMBL1141973, “6'-Methylpyrido[3,4-b]norhomotropane: synthesis and outstanding potency in relation to the alpha4beta2 nicotinic receptor pharmacophore model” (Bioorg Med Chem Lett, 2005):

Assays:
Format in all cases: cell-based
[1] = Binding affinity for nicotinic acetylcholine receptor alpha4-beta2 from mouse M10 cells; n=3
Summary of the method: (§1)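 α4β2 receptor immunoisolated with mAb 270 from mouse fibroblast M10 cells. Competition binding against (−)-[³H]nicotine at 7 nM. Ki was obtained from IC50 by Cheng–Prusoff, Ki = IC50/(1 + [L]/KD), with KD 3.8 nM.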

[2] = Dissociation constant for nicotinic acetylcholine receptor alpha4-beta2 of mouse M10 cells; n=3; summary of the method: as §1
[3] = target: T1, Neuronal acetylcholine receptor subunit alpha-7 (Homo sapiens, UniProt P36544); test: Dissociation constant for nicotinic acetylcholine receptor alpha 7 from human neuroblastoma SH-SY5Y cells; n=3
[4] = target: T1, Neuronal acetylcholine receptor subunit alpha-7; test: Binding affinity for nicotinic acetylcholine receptor alpha 7 from human neuroblastoma SH-SY5Y cells; n=3

T1 sequence (P36544 whole entry): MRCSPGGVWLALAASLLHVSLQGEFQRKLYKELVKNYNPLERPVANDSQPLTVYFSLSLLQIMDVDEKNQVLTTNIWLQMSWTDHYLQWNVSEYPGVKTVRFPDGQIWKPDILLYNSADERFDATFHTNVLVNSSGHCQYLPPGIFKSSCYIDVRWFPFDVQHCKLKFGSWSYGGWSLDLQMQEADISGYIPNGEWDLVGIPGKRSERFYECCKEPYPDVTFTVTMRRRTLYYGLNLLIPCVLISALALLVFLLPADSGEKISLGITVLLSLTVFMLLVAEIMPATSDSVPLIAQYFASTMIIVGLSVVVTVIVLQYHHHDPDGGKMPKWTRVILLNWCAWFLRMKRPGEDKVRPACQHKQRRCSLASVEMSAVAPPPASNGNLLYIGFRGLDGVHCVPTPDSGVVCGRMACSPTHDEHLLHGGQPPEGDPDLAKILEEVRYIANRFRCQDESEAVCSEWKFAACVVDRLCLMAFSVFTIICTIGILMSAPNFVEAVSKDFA

SMILES | Ki [1] | Kd [2] | Kd [3] | Ki [4]
CN1CCC[C@@H]1c1cccnc1 [R-NICOTINE] | 2.5 nM | 0.0038 µM |  | 
Clc1ccc(C2CC3CCC2N3)cn1 (racemic) [EPIBATIDINE] | 0.035 nM | 0.00308 µM | 0.00106 µM | 
c1cncc([C@@H]2CCCN2)c1 (racemic) [NORNICOTINE] | 14 nM |  | 0.00106 µM | 138 µM
Cc1cc2c(cn1)C1CCC(CC2)N1 (racemic) | 0.39 nM | 0.00039 µM | 0.00106 µM | ~1000 µM
c1cc2c(cn1)C1CCC(CC2)N1 (racemic) | 1.3 nM | 0.00308 µM | 0.00106 µM | > 100 µM
